Laboratory results: ChEMBL document CHEMBL3826935, “Synthesis and Pharmacology of (Pyridin-2-yl)methanol Derivatives as Novel and Selective Transient Receptor Potential Vanilloid 3 Antagonists” (J Med Chem, 2016)

Assays:
Liver microsome = assay: Unbound intrinsic clearance in rat liver microsomes after 5 hrs by LC-MS/MS analysis; type: ADME
Summary of the method: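 Microsomal stability run in an automated high-throughput plate format. Intrinsic clearance corrected for nonspecific microsomal binding using measured unbound fraction (fu,mic), reported as unbound Clint in L/h/kg.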

[1] = Oral bioavailability in rat at 2 mg/kg; type: ADME, organism-based; settings: in vivo
Summary of the method: (§1)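 Rat pharmacokinetics: iv dose 1 mg/kg; po dose 1 or 2 mg/kg depending on compound. AUC taken over 0–8 h. Unbound parameters calculated using plasma free fraction.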

Rattus norvegicus [2] = assay: Antiallodynic activity in po dosed chronic constriction injury Sprague-Dawley rat model of neuropathic pain assessed as attenuation of mechanical allodynia induced by von Frey hair stimulation to the ipsilateral hind paw; type: functional, organism-based
Summary of the method: (§2)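 Rat neuropathic pain models dosed orally. Mechanical allodynia measured by von Frey stimulation of the injured ipsilateral paw, with a 15 g threshold taken as maximal possible effect and results expressed as %MPE. Vehicle 10% DMSO in PEG; n = 6 per group.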

[3] = Fraction unbound in human plasma; type: ADME, cell-free
Rattus norvegicus [4] = assay: Antiallodynic activity in po dosed sciatic nerve ligation Sprague-Dawley rat model of neuropathic pain assessed as attenuation of mechanical allodynia induced by von Frey hair stimulation to the ipsilateral hind paw; type: functional, organism-based; summary of the method: as §2
Rattus norvegicus [5] = assay: Toxicity in Sprague-Dawley rat reserpine model of central pain assessed as behavioral changes at 10 to 100 mg/kg, po; type: organism-based; settings: in vivo
[6] = target: Sodium channel protein type 9 subunit alpha (Homo sapiens) (UniProt Q15858); assay: Binding affinity to Nav1.7 (unknown origin) at 10 uM
Sequence of Sodium channel protein type 9 subunit alpha (Homo sapiens) (Q15858 whole entry, looked up): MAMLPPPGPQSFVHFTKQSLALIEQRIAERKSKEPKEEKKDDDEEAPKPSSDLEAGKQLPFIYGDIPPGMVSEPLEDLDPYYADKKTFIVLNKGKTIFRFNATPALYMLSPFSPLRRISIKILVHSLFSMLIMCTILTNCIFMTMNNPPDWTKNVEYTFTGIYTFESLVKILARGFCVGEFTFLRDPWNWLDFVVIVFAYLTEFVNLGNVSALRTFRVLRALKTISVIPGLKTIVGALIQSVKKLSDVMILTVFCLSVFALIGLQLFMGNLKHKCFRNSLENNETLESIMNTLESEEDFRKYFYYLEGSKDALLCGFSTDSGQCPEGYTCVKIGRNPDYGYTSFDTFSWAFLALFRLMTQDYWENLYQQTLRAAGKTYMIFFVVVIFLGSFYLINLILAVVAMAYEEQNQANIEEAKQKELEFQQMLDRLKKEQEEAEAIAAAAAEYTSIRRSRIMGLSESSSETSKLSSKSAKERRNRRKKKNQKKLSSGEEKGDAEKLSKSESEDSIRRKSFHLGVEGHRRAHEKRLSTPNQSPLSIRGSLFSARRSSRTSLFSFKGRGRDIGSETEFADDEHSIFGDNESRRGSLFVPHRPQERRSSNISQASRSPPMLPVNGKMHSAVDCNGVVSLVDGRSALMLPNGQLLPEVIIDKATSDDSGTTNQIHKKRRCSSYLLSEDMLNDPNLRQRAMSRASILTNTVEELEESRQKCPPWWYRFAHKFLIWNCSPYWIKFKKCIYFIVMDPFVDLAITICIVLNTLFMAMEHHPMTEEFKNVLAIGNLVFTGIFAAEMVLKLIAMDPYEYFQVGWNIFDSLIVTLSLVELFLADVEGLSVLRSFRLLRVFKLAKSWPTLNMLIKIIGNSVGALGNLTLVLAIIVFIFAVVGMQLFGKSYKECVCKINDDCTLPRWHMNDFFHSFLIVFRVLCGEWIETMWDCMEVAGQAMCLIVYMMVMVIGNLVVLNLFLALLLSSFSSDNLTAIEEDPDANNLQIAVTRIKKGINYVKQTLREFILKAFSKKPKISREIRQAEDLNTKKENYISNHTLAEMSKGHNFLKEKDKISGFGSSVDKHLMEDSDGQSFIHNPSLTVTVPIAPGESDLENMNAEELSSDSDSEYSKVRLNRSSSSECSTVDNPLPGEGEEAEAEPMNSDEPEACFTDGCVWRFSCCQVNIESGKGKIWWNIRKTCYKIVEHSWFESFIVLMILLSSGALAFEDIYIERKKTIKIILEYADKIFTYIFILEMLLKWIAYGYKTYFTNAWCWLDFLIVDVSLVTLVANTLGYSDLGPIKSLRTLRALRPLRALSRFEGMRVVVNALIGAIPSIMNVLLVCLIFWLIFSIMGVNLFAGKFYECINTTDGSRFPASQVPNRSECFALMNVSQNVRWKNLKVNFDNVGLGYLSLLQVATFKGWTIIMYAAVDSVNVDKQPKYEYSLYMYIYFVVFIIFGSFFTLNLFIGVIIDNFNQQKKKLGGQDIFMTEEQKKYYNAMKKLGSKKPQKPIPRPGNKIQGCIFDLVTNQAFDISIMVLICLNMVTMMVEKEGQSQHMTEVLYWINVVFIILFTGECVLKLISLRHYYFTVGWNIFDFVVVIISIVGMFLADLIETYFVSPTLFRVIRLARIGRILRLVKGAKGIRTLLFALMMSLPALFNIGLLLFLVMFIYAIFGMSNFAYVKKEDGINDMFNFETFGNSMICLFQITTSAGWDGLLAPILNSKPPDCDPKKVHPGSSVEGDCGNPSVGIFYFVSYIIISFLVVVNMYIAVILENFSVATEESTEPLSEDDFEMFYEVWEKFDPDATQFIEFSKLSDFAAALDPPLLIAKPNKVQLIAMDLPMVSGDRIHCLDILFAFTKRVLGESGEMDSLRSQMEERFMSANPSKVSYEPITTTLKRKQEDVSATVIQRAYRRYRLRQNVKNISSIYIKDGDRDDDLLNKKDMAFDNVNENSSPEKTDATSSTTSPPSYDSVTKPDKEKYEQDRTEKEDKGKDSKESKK
Summary of the method: (§3)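 Selectivity screen at 10 µM across CEREP and internal target panels. Readout is percent binding, with 50% as the threshold.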

[7] = target: Voltage-dependent N-type calcium channel subunit alpha-1B (Homo sapiens) (UniProt Q00975); assay: Binding affinity to Cav2.2 (unknown origin) at 10 uM; summary of the method: as §3
Sequence of Voltage-dependent N-type calcium channel subunit alpha-1B (Homo sapiens) (Q00975 whole entry, looked up): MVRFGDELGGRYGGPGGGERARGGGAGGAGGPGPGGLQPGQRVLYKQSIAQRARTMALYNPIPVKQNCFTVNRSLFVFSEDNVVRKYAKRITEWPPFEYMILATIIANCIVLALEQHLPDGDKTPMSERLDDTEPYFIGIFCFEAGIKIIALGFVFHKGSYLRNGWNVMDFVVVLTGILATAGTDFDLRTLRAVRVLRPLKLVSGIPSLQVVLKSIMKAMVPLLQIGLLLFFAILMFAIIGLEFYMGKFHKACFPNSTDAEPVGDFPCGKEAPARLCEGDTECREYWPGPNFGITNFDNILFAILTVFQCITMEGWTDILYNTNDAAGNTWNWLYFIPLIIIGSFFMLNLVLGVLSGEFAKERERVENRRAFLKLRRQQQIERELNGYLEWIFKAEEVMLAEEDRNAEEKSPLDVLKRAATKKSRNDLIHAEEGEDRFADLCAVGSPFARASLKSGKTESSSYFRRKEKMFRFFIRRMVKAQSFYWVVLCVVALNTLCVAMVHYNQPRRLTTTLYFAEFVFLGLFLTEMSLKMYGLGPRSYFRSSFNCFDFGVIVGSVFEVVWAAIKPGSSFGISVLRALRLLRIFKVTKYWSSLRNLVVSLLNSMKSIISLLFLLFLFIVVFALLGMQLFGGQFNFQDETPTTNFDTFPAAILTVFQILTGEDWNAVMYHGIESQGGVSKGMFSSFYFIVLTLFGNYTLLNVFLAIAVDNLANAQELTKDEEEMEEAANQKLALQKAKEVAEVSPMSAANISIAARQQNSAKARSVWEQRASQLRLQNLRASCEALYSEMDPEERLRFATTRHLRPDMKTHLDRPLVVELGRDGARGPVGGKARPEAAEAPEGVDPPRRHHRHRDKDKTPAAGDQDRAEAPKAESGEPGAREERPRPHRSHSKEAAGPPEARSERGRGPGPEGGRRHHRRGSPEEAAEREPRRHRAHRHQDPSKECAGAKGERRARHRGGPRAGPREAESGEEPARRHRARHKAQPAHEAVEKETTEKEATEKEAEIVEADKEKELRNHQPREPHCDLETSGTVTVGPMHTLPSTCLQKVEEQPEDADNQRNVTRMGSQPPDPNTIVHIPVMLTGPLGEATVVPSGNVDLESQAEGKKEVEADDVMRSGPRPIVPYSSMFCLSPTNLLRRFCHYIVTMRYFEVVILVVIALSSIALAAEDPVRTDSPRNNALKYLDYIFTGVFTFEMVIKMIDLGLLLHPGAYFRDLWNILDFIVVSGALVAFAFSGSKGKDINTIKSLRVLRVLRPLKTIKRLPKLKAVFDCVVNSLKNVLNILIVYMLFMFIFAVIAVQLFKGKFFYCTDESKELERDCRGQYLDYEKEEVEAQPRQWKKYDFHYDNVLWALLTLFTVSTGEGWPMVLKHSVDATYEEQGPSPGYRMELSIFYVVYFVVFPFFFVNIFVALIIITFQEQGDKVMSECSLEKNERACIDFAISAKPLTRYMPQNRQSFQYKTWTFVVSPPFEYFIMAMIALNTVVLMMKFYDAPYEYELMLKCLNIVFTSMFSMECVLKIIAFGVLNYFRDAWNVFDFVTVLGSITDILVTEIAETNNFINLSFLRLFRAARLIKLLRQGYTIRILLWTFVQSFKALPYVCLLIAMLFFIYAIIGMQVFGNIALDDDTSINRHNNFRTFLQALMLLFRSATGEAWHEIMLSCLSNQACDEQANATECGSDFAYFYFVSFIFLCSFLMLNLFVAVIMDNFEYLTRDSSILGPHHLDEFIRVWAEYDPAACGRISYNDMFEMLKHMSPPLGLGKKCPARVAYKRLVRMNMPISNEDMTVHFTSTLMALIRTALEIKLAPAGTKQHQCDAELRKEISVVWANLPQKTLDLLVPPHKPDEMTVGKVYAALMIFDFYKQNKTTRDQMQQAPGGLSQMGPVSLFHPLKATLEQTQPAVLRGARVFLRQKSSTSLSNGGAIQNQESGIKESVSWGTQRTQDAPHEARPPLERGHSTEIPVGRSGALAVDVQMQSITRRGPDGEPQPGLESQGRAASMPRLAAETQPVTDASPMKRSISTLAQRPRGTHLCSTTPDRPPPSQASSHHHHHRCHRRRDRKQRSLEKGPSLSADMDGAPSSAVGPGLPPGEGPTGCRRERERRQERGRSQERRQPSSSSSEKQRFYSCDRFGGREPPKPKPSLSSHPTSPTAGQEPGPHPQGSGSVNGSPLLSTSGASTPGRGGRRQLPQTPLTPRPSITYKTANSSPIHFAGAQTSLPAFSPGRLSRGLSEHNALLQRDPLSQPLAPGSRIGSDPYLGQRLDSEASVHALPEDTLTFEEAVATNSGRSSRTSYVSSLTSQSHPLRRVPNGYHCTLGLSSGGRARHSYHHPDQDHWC

[8] = Ratio of drug level in plasma to brain in Sprague-Dawley rat; type: ADME, cell-free; settings: in vivo
[9] = Cmax in rat at 1 mg/kg, iv or 2 mg/kg, po; type: ADME, organism-based; settings: in vivo; summary of the method: as §1
[10] = AUC(0 to 8 hrs) in rat at 2 mg/kg, po; type: ADME, organism-based; set-up: time < 6 hr, dose 2 mg/kg, route oral; settings: in vivo; summary of the method: as §1
Rattus norvegicus [11] = species: Rattus norvegicus; assay: Cardiotoxicity in rat assessed as increase in cardiac contractility at plasma concentration of 4.7 ug/ml; type: toxicity, organism-based
Rattus norvegicus [12] = assay: Toxicity in Sprague-Dawley rat reserpine model of central pain assessed as overt impairments at 10 to 100 mg/kg, po; type: organism-based; settings: in vivo
[13] = Volume of distribution at steady state in rat at 1 mg/kg, iv or 2 mg/kg, po; type: ADME, organism-based; settings: in vivo, read-out: Vdss; summary of the method: as §1

## C[C@]1(O)C[C@](c2cc(C(F)(F)F)ccn2)([C@H](O)c2ccccn2)C1 (mixture of isomers)
Liver microsome
  CL free: 100 mL/min/kg
[1]
  bioavailability: 26%
Rattus norvegicus [2]
  Activity: Dose-dependent effect
  EC50: 11 µmol
[3]
  fraction unbound: 0.89
Rattus norvegicus [4]
  Activity: Dose-dependent effect
  EC50: 11 µmol
Rattus norvegicus [5]
  Activity: Non-toxic
[6]
  Activity: < 50%
[7]
  Activity: < 50%
[8]
  Ratio: 1
[9]
  Cmax: 190 ng/mL
[10]
  AUC(0-t) at 6 h: 380 ng·h/mL
Rattus norvegicus [11]
  Activity: Non-toxic
Rattus norvegicus [12]
  Activity: Non-toxic
[13]
  Vd: 1.4 L/kg
